Measured values gathered from unrelated publications.
Each line is one published result; the experiments were not run side by side.

CCS(=O)(=O)Nc1ccc(Oc2ccc(F)cc2F)c(-c2cn(C)c(=O)c3[nH]ccc23)c1
IC50 (MP46; cell growth or viability; ATP luminescence; 72 h): 89.2 nM

COc1ccc(C[C@H](N)C(=O)N[C@H]2[C@@H](O)[C@H](n3cnc4c(N(C)C)ncnc43)O[C@@H]2CO)cc1
IC50 (THP-1; cell growth or viability; 72 h): 2030 nM

O=C(CSc1nc2ccccc2s1)N/N=C/c1ccc(OCC(=O)Nc2cccc(Cl)c2)cc1
IC50 (CAPAN-1; cell growth or viability; MTS; 72 h): 18200 nM

COc1ccc(-c2nc(N3CCOCC3)c3sc(CN(C)c4ncc(C(=O)NO)cn4)cc3n2)cn1
IC50 (MP46; cell growth or viability; ATP luminescence; 72 h): 9.29 nM

N#Cc1ccc(-c2cc(COc3cc(C(F)(F)F)nc4ccccc34)on2)cc1
IC50 (CAPAN-1; cell growth or viability; MTS; 72 h): 22500 nM

Cc1cc2c(C(N)=O)cccc2n1-c1nc2c(c(NCc3ccccc3)n1)CCCN2
IC50 (SW-620; cell growth or viability; 72 h): 600 nM

O=[N+]([O-])c1ccc(Sc2cccc[n+]2[O-])c2nonc12
IC50 (MP46; cell growth or viability; ATP luminescence; 72 h): 2790 nM

CC1(COc2ccc(CC3SC(=O)NC3=O)cc2)CCCCC1 (stereo not shown)
IC50 (HepaRG; reactive oxygen species; inhibitor; 16 h): 11100 nM

O=C(NO)c1ccc(Cn2cnc3c(Nc4ccc(F)c(Cl)c4)ncnc32)cc1
IC50 (THP-1; cell growth or viability; MTT; 72 h): 1610 nM

COc1ccc(N(C)c2nc(C)nc3ccccc23)cc1OCCCC(=O)NO
IC50 (MP46; cell growth or viability; ATP luminescence; 72 h): 94.8 nM

CC1(P2(=O)CCCCC2)C=CCC=C1
IC50 (SW-620; cell growth or viability; MTT; 72 h): > 100000 nM

Cc1noc(C)c1-c1cc(C(O)(c2ccccn2)c2ccccn2)c2nc(C3CC3)[nH]c2c1
IC50 (MP46; cell growth or viability; ATP luminescence; 72 h): 71.2 nM

COc1cc(C2C3=C(COC3=O)N(CCO)c3cc4c(cc32)CCC4)cc(OC)c1OC (stereo not shown)
IC50 (SUM159; cell growth or viability; ATP luminescence; 48 h): 240 nM

Nc1ccccc1NC(=O)c1ccc(Cn2cnc3c(Nc4ccc(Br)cc4F)ncnc32)cc1
IC50 (THP-1; cell growth or viability; MTT; 72 h): 410 nM

Cc1cccc(C)c1NC(=O)CN1CCCC1=O
IC50 (HepaRG; reactive oxygen species; inhibitor; 16 h): 5930 nM

CC1(P2(=O)CCCCC2)CCCCC1
IC50 (SW-620; cell growth or viability; MTT; 72 h): > 100000 nM

FC(F)(F)c1cc(OCc2cc(-c3ccc(Cl)cc3Cl)no2)c2ccccc2n1
IC50 (CAPAN-1; cell growth or viability; MTS; 72 h): > 100000 nM

CC(C)C[C@H](NC(=O)[C@H](Cc1ccccc1)NC(=O)c1cnccn1)B(O)O
IC50 (MP46; cell growth or viability; ATP luminescence; 72 h): 3.52 nM

O=P1(C2CCCCC2)CCCCC1
IC50 (SW-620; cell growth or viability; MTT; 72 h): 16100 nM

Clc1ccc(-c2cc(CNc3cccc4cccnc34)on2)c(Cl)c1
IC50 (CAPAN-1; cell growth or viability; MTS; 72 h): 14900 nM

O=C(CSc1nc2ccccc2s1)N/N=C/c1ccc(OCC(=O)Nc2ccc(Br)cc2)cc1
IC50 (CAPAN-1; cell growth or viability; MTS; 72 h): 10200 nM

c1ccc(-c2cc(CNc3cccc4cccnc34)on2)nc1
IC50 (CAPAN-1; cell growth or viability; MTS; 72 h): 13100 nM

Cc1[nH]c2ccccc2c1CCNCc1ccc(/C=C/C(=O)NO)cc1
IC50 (MP46; cell growth or viability; ATP luminescence; 72 h): 27.7 nM

N/C(=N\O)c1ccc(-c2cc(CNc3cccc4cccnc34)on2)cc1
IC50 (CAPAN-1; cell growth or viability; MTS; 72 h): 4700 nM

O=C(NO)c1ccc(Cn2cnc3c(Nc4ccc(Cl)cc4)ncnc32)cc1
IC50 (THP-1; cell growth or viability; MTT; 72 h): 190 nM

O=c1cc(OCc2cc(-c3ccccc3)no2)c2ccccc2o1
IC50 (CAPAN-1; cell growth or viability; MTS; 72 h): > 100000 nM

O=C(NO)c1ccc(Cn2cnc3c(Nc4ccc(Br)cc4F)ncnc32)cc1
IC50 (THP-1; cell growth or viability; MTT; 72 h): 930 nM

FC(F)(F)c1cc(OCc2cc(-c3ccccn3)no2)c2ccccc2n1
IC50 (CAPAN-1; cell growth or viability; MTS; 72 h): > 100000 nM

O=C(CSc1nc2ccccc2s1)N/N=C/c1ccc(OCC(=O)Nc2cccc(Br)c2)cc1
IC50 (CAPAN-1; cell growth or viability; MTS; 72 h): > 100000 nM

O=c1cc(OCc2cc(-c3ccc(C(F)(F)F)cc3)no2)c2ccccc2o1
IC50 (CAPAN-1; cell growth or viability; MTS; 72 h): > 100000 nM

CSC(=O)c1cccc2nnsc12
IC50 (HepaRG; reactive oxygen species; inhibitor; 16 h): 10700 nM
